Data from ChEMBL document CHEMBL1641499, “Towards echinomycin mimetics by grafting quinoxaline residues on glycophane scaffolds” (Bioorg Med Chem, 2011).
Activity calls are given as the source filed them. The calls are words filed in the database; no cut-off is given here.

What was measured:
Conditions in all cases: Bos taurus
Calf thymus DNA [1] = experiment: Binding affinity to calf thymus DNA assessed as change on melting temperature (reference value: 76 degC)
Calf thymus DNA [2] = experiment: Binding affinity to calf thymus DNA assessed as fluorescence enhancement at 20 uM by steady state fluorescence emission spectroscopic analysis relative to control
Calf thymus DNA [3] = experiment: Binding affinity to calf thymus DNA at 20 uM after 20 mins by UV spectrophotometer analysis; format: nucleic-acid assay
Method in brief: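 Compound stock diluted in cuvette to 20 µM final with degassed 100 mM NaCl, 10 mM NaH2PO4, pH 7.0. Calf thymus DNA was added from stock. After each addition the sample was heated to 65 °C and cooled slowly (5 °C/min), and the UV-vis spectrum was recorded 20 min later at 25 °C. DNA concentration was set from ε260 = 6600 M−1 cm−1.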

Structure (SMILES) | Tm (Calf thymus DNA [1]) | fold change (FC) (Calf thymus DNA [2]) | Activity (Calf thymus DNA [3])
C=CCCCO[C@H]1O[C@H](C(=O)N(Cc2ccc(CN(Cc3cnc4ccccc4n3)C(=O)[C@H]3O[C@H](OCCCC=C)[C@H](O)[C@@H](O)[C@@H]3O)cc2)Cc2cnc3ccccc3n2)[C@@H](O)[C@H](O)[C@H]1O | 81 °C | 2.8 | Active
O=C1[C@H]2O[C@H](OC/C=C/CO[C@H]3O[C@H](C(=O)N(Cc4cnc5ccccc5n4)Cc4ccc(cc4)CN1Cc1cnc4ccccc4n1)[C@@H](O)[C@H](O)[C@H]3O)[C@H](O)[C@@H](O)[C@@H]2O | 78 °C | 5.5 | Active
O=C1[C@H]2O[C@H](OCCC/C=C/CCCO[C@H]3O[C@H](C(=O)N(Cc4cnc5ccccc5n4)Cc4ccc(cc4)CN1Cc1cnc4ccccc4n1)[C@@H](O)[C@H](O)[C@H]3O)[C@H](O)[C@@H](O)[C@@H]2O | 79 °C |  | Active

Other lines, results leading:

Tm (Calf thymus DNA [1]) | fold change (FC) (Calf thymus DNA [2]) | Activity (Calf thymus DNA [3]) | Structure (SMILES)
79 °C | 2.8 | Active | C=CCO[C@H]1O[C@H](C(=O)N(Cc2ccc(CN(Cc3cnc4ccccc4n3)C(=O)[C@H]3O[C@H](OCC=C)[C@H](O)[C@@H](O)[C@@H]3O)cc2)Cc2cnc3ccccc3n2)[C@@H](O)[C@H](O)[C@H]1O
79 °C |  | Active | CS[C@H]1SC[C@H]2C(=O)N(C)[C@@H](C(C)C)C(=O)OC[C@@H](NC(=O)c3cnc4ccccc4n3)C(=O)N[C@@H](C)C(=O)N(C)[C@@H]1C(=O)N(C)[C@@H](C(C)C)C(=O)OC[C@@H](NC(=O)c1cnc3ccccc3n1)C(=O)N[C@@H](C)C(=O)N2C
